In ChEMBL document CHEMBL3259691, “Synthesis and cytotoxic activity of nitric oxide-releasing isosteviol derivatives” (Bioorg Med Chem Lett, 2014):

Tests used:
[1] = Cytotoxicity against mouse B16F10 cells after 48 hrs by MTT assay; assay type: functional, cell-based; details: B16-F10, 48 h
How it was run: (§1)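 Cells seeded in 96-well plates, exposed to compounds at various concentrations for 48 h at 37°C, 5% CO2. MTT (0.5 mg/mL) then added for 4 h, supernatant removed, formazan dissolved in DMSO, absorbance read at 570 nm. Percent inhibition of proliferation calculated per concentration; IC50 derived from dose-dependent response.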

[2] = system: HepG2; test: Cytotoxicity against human HepG2 cells after 48 hrs by MTT assay; assay type: functional, cell-based; details: HepG2, 48 h; how it was run: as §1

Row | Compound | IC50 [1] [µM] | IC50 [2] [µM]
1 | CC[C@@]1(O)C(=O)OCc2c1cc1n(c2=O)Cc2cc3ccccc3nc2-1 [CAMPTOTHECIN] | 2.78 | 
2 | COC(=O)[C@]1(C)CCC[C@@]2(C)[C@@H]3CC[C@@]4(C)C[C@]3(CC[C@@H]21)C/C4=N\OC(=O)CCC(=O)OCCOCCOc1no[n+]([O-])c1S(=O)(=O)c1ccccc1 | 2.12 | 2.75
3 | COC(=O)[C@]1(C)CCC[C@@]2(C)[C@@H]3CC[C@@]4(C)C[C@]3(CC[C@@H]21)C/C4=N\OC(=O)CCC(=O)OCCCOc1no[n+]([O-])c1S(=O)(=O)c1ccccc1 |  | 33.4
4 | C=C1C(=O)[C@@]2(C)CC[C@@H]3[C@]1(CC[C@H]1[C@@]3(C)CCC[C@@]1(C)C(=O)NCC(=O)OCCOc1no[n+]([O-])c1S(=O)(=O)c1ccccc1)C2 | 1.01 | 7.13
5 | C=C[C@]12CC[C@H]3[C@@](C)(CCC[C@@]3(C)C(=O)O)[C@@H]1CC[C@](C)(COC(=O)CCC(=O)OCC#CCOc1no[n+]([O-])c1S(=O)(=O)c1ccccc1)C2 | 3.84 | 7.54
6 | C[C@@]12CC[C@@H]3[C@@](CC[C@H]4[C@@]3(C)CCC[C@@]4(C)C(=O)NCC(=O)OCC#CCOc3no[n+]([O-])c3S(=O)(=O)c3ccccc3)(CC1=O)C2 | 0.25 | 4.24
7 | C=C1C(=O)[C@@]2(C)CC[C@@H]3[C@]1(CC[C@H]1[C@@]3(C)CCC[C@@]1(C)C(=O)NCC(=O)OCCCOc1no[n+]([O-])c1S(=O)(=O)c1ccccc1)C2 | 0.016 | 38.6
8 | COC(=O)[C@]1(C)CCC[C@@]2(C)[C@@H]3CC[C@@]4(C)C[C@]3(CC[C@@H]21)C/C4=N\OC(=O)CCC(=O)OCCOc1no[n+]([O-])c1S(=O)(=O)c1ccccc1 |  | 30.2
9 | C=C[C@]12CC[C@H]3[C@@](C)(CCC[C@@]3(C)C(=O)O)[C@@H]1CC[C@](C)(COC(=O)CCC(=O)OCCCOc1no[n+]([O-])c1S(=O)(=O)c1ccccc1)C2 | > 50 | 
10 | C[C@@]12CC[C@@H]3[C@@](CC[C@H]4[C@@]3(C)CCC[C@@]4(C)C(=O)NCC(=O)OCCCOc3no[n+]([O-])c3S(=O)(=O)c3ccccc3)(CC(=O)O1)C2 | 2.05 | 
11 | C[C@@]12CC[C@@H]3[C@@](CC[C@H]4[C@@]3(C)CCC[C@@]4(C)C(=O)NCC(=O)OCCOc3no[n+]([O-])c3S(=O)(=O)c3ccccc3)(CC1=O)C2 | 2.76 | > 50
12 | COC(=O)[C@]12CCC(C)(C)C[C@H]1[C@H]1C(=O)C=C3[C@@]4(C)C=C(C#N)C(=O)C(C)(C)[C@@H]4CC[C@@]3(C)[C@]1(C)CC2 [BARDOXOLONE METHYL] | 5.85 | 4.99
13 | C=C[C@]12CC[C@H]3[C@@](C)(CCC[C@@]3(C)C(=O)O)[C@@H]1CC[C@](C)(COC(=O)CCC(=O)OCCOc1no[n+]([O-])c1S(=O)(=O)c1ccccc1)C2 | 1.98 | 6.44
14 | C[C@@]12CC[C@@H]3[C@@](CC[C@H]4[C@@]3(C)CCC[C@@]4(C)C(=O)NCC(=O)OCCCOc3no[n+]([O-])c3S(=O)(=O)c3ccccc3)(CC1=O)C2 | 8.06 | 
15 | COC(=O)[C@]1(C)CCC[C@@]2(C)[C@@H]3CC[C@@]4(C)C[C@]3(CC[C@@H]21)C/C4=N\OC(=O)CCC(=O)OCCCCOc1no[n+]([O-])c1S(=O)(=O)c1ccccc1 |  | 5.16
16 | C[C@@]12CC[C@@H]3[C@@](CC[C@H]4[C@@]3(C)CCC[C@@]4(C)C(=O)NCC(=O)OCCOc3no[n+]([O-])c3S(=O)(=O)c3ccccc3)(CC(=O)O1)C2 | 3.52 | 
17 | C[C@]12CC[C@@H]3[C@](CC[C@H]4[C@@]3(C)CCC[C@@]4(C)C(=O)NCC(=O)OCCCCOc3no[n+]([O-])c3S(=O)(=O)c3ccccc3)(C1)C(C=O)O2 (some centres not stated) | 5.21 | 
18 | C[C@@]12CC[C@@H]3[C@@](CC[C@H]4[C@@]3(C)CCC[C@@]4(C)C(=O)O)(CC1=O)C2 [ISOSTEVIOL] | > 100 | > 100
